Common to all, as to type: functional
Experiment [1] has as its system LNCaP. Kind of experiment: Cytotoxicity against human LNCAP cells assessed as inhibition of cell viability at 1 uM after 3 days by trypan blue dye exclusion assay. The settings on record: 72 h. The procedure, abridged: (§1)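 Viable cells were counted by trypan blue exclusion on an automated analyzer. Viability was taken as treated/vehicle viable cell count. The inhibitory rate is the control percentage viability minus the treated percentage viability. Variation between replicate experiments was at most 5%.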

A short description of experiment [2]: Cytotoxicity against human PC3 cells assessed as inhibition of cell viability at 10 uM after 3 days by trypan blue dye exclusion assay. The settings on record: PC-3, 72 h. The procedure, abridged: as §1
Experiment [3] can be described thus: Cytotoxicity against human DU145 cells assessed as inhibition of cell viability at 10 uM after 3 days by trypan blue dye exclusion assay. The settings on record: DU-145, 72 h. The method, boiled down: as §1
The nature of experiment [4]: Cytotoxicity against human PC3 cells assessed as inhibition of cell viability at 1 uM after 3 days by trypan blue dye exclusion assay. Conditions: PC-3, 72 h. The procedure, abridged: as §1
Experiment [5] relates to LNCaP. Kind of experiment: Cytotoxicity against human LNCAP cells assessed as inhibition of cell viability at 10 uM after 3 days by trypan blue dye exclusion assay. Conditions: 72 h. The method, boiled down:
as §1

Experiment [6] deals with HeLa. Nature of the experiment: Cytotoxicity against human HeLa cells assessed as inhibition of cell viability at 1 uM after 3 days by trypan blue dye exclusion assay. The settings on record: 72 h. The procedure, abridged: as §1
A short description of experiment [7]: Cytotoxicity against human DU145 cells assessed as inhibition of cell viability at 1 uM after 3 days by trypan blue dye exclusion assay. Conditions: DU-145, 72 h. The procedure, abridged: as §1
Experiment [8] has as its system HeLa. Kind of experiment: Cytotoxicity against human HeLa cells assessed as inhibition of cell viability at 10 uM after 3 days by trypan blue dye exclusion assay. Conditions: 72 h. The procedure, abridged:
as §1

This is an account of results in ChEMBL document CHEMBL3763099, “Synthesis and evaluation of 1,7-diheteroarylhepta-1,4,6-trien-3-ones as curcumin-based anticancer agents” (Eur J Med Chem, 2016).

The term inhibition denotes the share of the control response that was lost under treatment. As for `CCCCn1ccnc1/C=C/C=C/C(=O)/C=C/c1nccn1CCCC`, the inhibition at 1 µM was found to be 47% in experiment [1], 33% in experiment [4], 44% in experiment [6] and 35% in experiment [7]. Further, the inhibition at 10 µM was found to be 87% in experiment [2], 91% in experiment [3], 92% in experiment [5] and 92% in experiment [8].
As to `O=C(/C=C/C=C/c1cccnc1)/C=C/c1cccnc1`, the inhibition at 1 µM in experiment [1] was 2%; in experiment [4], 24%; in experiment [6], 20%; in experiment [7], 24%. The inhibition at 10 µM in experiment [2] was determined as 86%; in experiment [3], 87%; in experiment [5] it was 61%; in experiment [8], 97%.
In the case of `Cc1nc(C(F)(F)F)c(/C=C/C=C/C(=O)/C=C/c2sc(C)nc2C(F)(F)F)s1`, the inhibition at 1 µM in experiment [1] is 37%; in experiment [4], 24%; in experiment [6] it was 12%; in experiment [7] it was 13%. The inhibition at 10 µM was 88% in experiment [2], 80% in experiment [3], 92% in experiment [5] and 96% in experiment [8].
On to `O=C(/C=C/C=C/c1nccs1)/C=C/c1nccs1`, for which the inhibition at 1 µM came to 28% in experiment [1], 28% in experiment [4], 11% in experiment [6] and 2% in experiment [7]. Further, the inhibition at 10 µM in experiment [2] came to 86%; in experiment [3], 65%; in experiment [5] it was 80%; in experiment [8], 94%.
As to `CC(C)CCn1ccnc1/C=C/C=C/C(=O)/C=C/c1nccn1CCC(C)C`, the inhibition at 1 µM in experiment [1] came to 33%; in experiment [4], 32%; in experiment [6] it was 31%; in experiment [7], 32%. The inhibition at 10 µM in experiment [2] was determined as 89%; in experiment [3], 88%; in experiment [5], 75%; in experiment [8], 95%.
`Cn1cc(Br)c(/C=C/C=C/C(=O)/C=C/c2nn(C)cc2Br)n1`: the inhibition at 1 µM amounted to 38% in experiment [1], 25% in experiment [4], 52% in experiment [6] and 42% in experiment [7]. Also, the inhibition at 10 µM came out at 91% in experiment [2], 86% in experiment [3], 63% in experiment [5] and 95% in experiment [8].
Consider `Cc1cc(/C=C/C=C/C(=O)/C=C/c2cc(C)on2)no1`, for which the inhibition at 1 µM in experiment [1] was determined as 13%; in experiment [4] it was 25%; in experiment [6], 17%; in experiment [7] it was 25%. For the same compound, the inhibition at 10 µM stood at 88% in experiment [2], 79% in experiment [3], 70% in experiment [5] and 97% in experiment [8].
For the compound `CC(C)CCn1c(/C=C/C=C/C(=O)/C=C/c2nc3ccccc3n2CCC(C)C)nc2ccccc21`, the inhibition at 1 µM in experiment [1] came out at 15%; in experiment [4] it was 58%; in experiment [6], 53%; in experiment [7], 21%. Moreover, the inhibition at 10 µM in experiment [2] was found to be 93%; in experiment [3] it was 97%; in experiment [5] it was 60%; in experiment [8], 97%.
In the case of `CCn1ccnc1/C=C/C=C/C(=O)/C=C/c1nccn1CC`, the inhibition at 1 µM in experiment [1] is 23%; in experiment [4], 32%; in experiment [6], 43%; in experiment [7], 34%. Besides, the inhibition at 10 µM was 85% in experiment [2], 84% in experiment [3], 62% in experiment [5] and 98% in experiment [8].
`O=C(/C=C/C=C/c1ccncc1)/C=C/c1ccncc1`: the inhibition at 1 µM in experiment [1] came to 20%; in experiment [4], 33%; in experiment [6], 22%; in experiment [7] it was 60%. The inhibition at 10 µM in experiment [2] came out at 84%; in experiment [3], 81%; in experiment [5] it was 50%; in experiment [8], 95%.
Turning to `CCCCCCn1ccnc1/C=C/C=C/C(=O)/C=C/c1nccn1CCCCCC`, the inhibition at 1 µM in experiment [1] came out at 31%; in experiment [4], 11%; in experiment [6], 32%; in experiment [7] it was 34%. For the same compound, the inhibition at 10 µM in experiment [2] came to 85%; in experiment [3], 86%; in experiment [5], 76%; in experiment [8] it was 98%.
On to `O=C(/C=C/C=C/c1ccncc1F)/C=C/c1ccncc1F`, for which the inhibition at 1 µM in experiment [1] worked out at 31%; in experiment [4], 19%; in experiment [6] it was 26%; in experiment [7], 36%. Also, the inhibition at 10 µM was found to be 84% in experiment [2], 81% in experiment [3], 66% in experiment [5] and 94% in experiment [8].
Take `Cn1ccnc1/C=C/C=C/C(=O)/C=C/c1nccn1C`: the inhibition at 1 µM turned out to be 41% in experiment [1], 35% in experiment [4], 18% in experiment [6] and 21% in experiment [7]. For the same compound, the inhibition at 10 µM in experiment [2] amounted to 83%; in experiment [3], 66%; in experiment [5], 55%; in experiment [8] it was 93%.
`CCCn1ccnc1/C=C/C=C/C(=O)/C=C/c1nccn1CCC`: the inhibition at 1 µM in experiment [1] came out at 38%; in experiment [4], 23%; in experiment [6] it was 34%; in experiment [7] it was 25%. In addition, the inhibition at 10 µM in experiment [2] worked out at 91%; in experiment [3], 84%; in experiment [5], 95%; in experiment [8] it was 98%.
On to `Cc1cccc(/C=C/C=C/C(=O)/C=C/c2cccc(C)n2)n1`, for which the inhibition at 1 µM in experiment [1] was 50%; in experiment [4], 35%; in experiment [6], 40%; in experiment [7] it was 12%. In addition, the inhibition at 10 µM worked out at 91% in experiment [2], 75% in experiment [3], 57% in experiment [5] and 94% in experiment [8].
For the compound `CCCCCCCn1ccnc1/C=C/C=C/C(=O)/C=C/c1nccn1CCCCCCC`, the inhibition at 1 µM in experiment [1] is 12%; in experiment [4], 28%; in experiment [6] it was 13%; in experiment [7] it was 25%. Besides, the inhibition at 10 µM in experiment [2] amounted to 92%; in experiment [3], 93%; in experiment [5] it was 70%; in experiment [8], 99%.
As to `CCCCCn1ccnc1/C=C/C=C/C(=O)/C=C/c1nccn1CCCCC`, the inhibition at 1 µM was found to be 44% in experiment [1], 36% in experiment [4], 39% in experiment [6] and 43% in experiment [7]. The inhibition at 10 µM in experiment [2] was 86%; in experiment [3], 88%; in experiment [5], 94%; in experiment [8] it was 95%.
For the compound `O=C(/C=C/C=C/c1ccccn1)/C=C/c1ccccn1`, the inhibition at 1 µM in experiment [1] came out at 0%; in experiment [4] it was 17%; in experiment [6], 21%; in experiment [7], 11%. Further, the inhibition at 10 µM was found to be 20% in experiment [2], 37% in experiment [3], 7.2% in experiment [5] and 24% in experiment [8].
Turning to `CC(C)=CCn1ccnc1/C=C/C=C/C(=O)/C=C/c1nccn1CC=C(C)C`, the inhibition at 1 µM in experiment [1] amounted to 38%; in experiment [4], 35%; in experiment [6] it was 66%; in experiment [7], 0%. Moreover, the inhibition at 10 µM worked out at 87% in experiment [2], 75% in experiment [3], 70% in experiment [5] and 94% in experiment [8].
For `Cc1csc(/C=C/C=C/C(=O)/C=C/c2nc(C)cs2)n1`, the inhibition at 1 µM in experiment [1] was found to be 21%; in experiment [4], 25%; in experiment [6], 20%; in experiment [7] it was 8%. Besides, the inhibition at 10 µM in experiment [2] came to 86%; in experiment [3] it was 46%; in experiment [5] it was 57%; in experiment [8] it was 96%.
In the case of `COc1cc(/C=C/C(=O)CC(=O)/C=C/c2ccc(O)c(OC)c2)ccc1O` [CURCUMIN], the inhibition at 1 µM in experiment [1] turned out to be 29%; in experiment [4], 2.5%; in experiment [6], 14%; in experiment [7], 7%. The inhibition at 10 µM in experiment [2] was 55%; in experiment [3], 59%; in experiment [5] it was 66%; in experiment [8] it was 50%.
